# Source: PubChem (several laboratories)
# PGE2 EP2 inh: inhibitors of human EP2 prostaglandin E2 receptor; inhibition, % at 25 µM; actives 0.52% (n = 260,000); C6 glioma cells expressing human EP2, cAMP TR-FRET; cells stimulated with saturating PGE2;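 active means percent inhibition above 40 after rounding to a whole number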;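 further: rat C6 glioma host cells with rolipram phosphodiesterase inhibitor present; the protocol text gives 20 µM as final concentration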
# Target sequence (P43116 whole entry, looked up): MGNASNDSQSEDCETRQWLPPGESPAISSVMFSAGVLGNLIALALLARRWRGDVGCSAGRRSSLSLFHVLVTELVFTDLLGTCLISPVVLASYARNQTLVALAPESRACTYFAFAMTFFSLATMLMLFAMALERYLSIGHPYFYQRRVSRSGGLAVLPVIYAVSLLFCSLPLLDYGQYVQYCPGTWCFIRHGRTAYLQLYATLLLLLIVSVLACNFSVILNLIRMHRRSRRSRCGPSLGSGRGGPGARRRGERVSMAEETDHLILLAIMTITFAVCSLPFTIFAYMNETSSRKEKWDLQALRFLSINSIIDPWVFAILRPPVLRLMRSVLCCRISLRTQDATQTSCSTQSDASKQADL
# HKDC1 inh: blocks human hexokinase HKDC1 activity. Q2TB90. recombinant HKDC1, G6PDH/diaphorase resazurin coupled fluorescence. inhibition, % at 20 µM. actives 0.16% (n = 340,000);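 active means inhibition above about 35% when tested at 20 µM, limit read from the data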
#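 Material – in-house recombinant HK5 (HKDC1) enzyme · Quantity – HKDC1 at 5 µg/mL · Buffer or medium – pH 8.0 Tris buffer with 10 mM MgCl2 · Reagent – glucose with 1 mM ATP · Dosing – single 20 µM dose · Times – reaction time 90 min, room temperature, protected from light · Technique – resorufin fluorescence at 613 nm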
# PfGluPho inh: PfG6PD (Plasmodium falciparum) enzyme inhibition. PfGluPho enzyme, NADPH resazurin-diaphorase fluorescence. inhibition, % at 20 µM. actives 0.78% (n = 350,000). AID 504690;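 active means inhibition reaching at least a set limit at 20 µM in the primary screen, cut at about 59% in these data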
# TbHK1 inh: T. brucei hexokinase 1 inhibition; recombinant TbHK1, G6PDH-coupled NADH A340; AID 1430; actives 0.11% (n = 220,000); inhibition, % at 10 µM;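 active means inhibition of 50% or more in the single-dose primary screen; inactive means inhibition below 50%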
# PHOSPHO1 block: inhibitors of human PHOSPHO1 phosphatase; Q8TCT1; recombinant PHOSPHO1, absorbance phosphatase assay; inhibition, % at 13.3 µM; actives 1.1% (n = 290,000); in the data active means inhibition above about 60%
# Target sequence (Q8TCT1 whole entry, looked up): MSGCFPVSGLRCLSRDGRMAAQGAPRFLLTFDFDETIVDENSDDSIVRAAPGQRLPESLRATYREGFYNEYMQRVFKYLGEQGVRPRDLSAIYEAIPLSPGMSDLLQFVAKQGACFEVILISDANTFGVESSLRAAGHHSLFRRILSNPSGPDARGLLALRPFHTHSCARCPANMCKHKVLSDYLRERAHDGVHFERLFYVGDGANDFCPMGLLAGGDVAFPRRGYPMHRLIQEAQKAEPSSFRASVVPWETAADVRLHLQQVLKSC
# EP2 mod: modulates human prostaglandin E2 receptor EP2 signaling; EP2-expressing cells, cAMP HTRF FRET, PGE2 co-stimulation; actives 0.83% (n = 260,000); induction, % at 25 µM;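 active means compounds whose cAMP rise, as percent of the full-agonist control response, exceeds 60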;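 further: rat C6 glioma line stably carrying human EP2 under a CMV promoter; the protocol text gives 20 µM as final concentration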
# Numbers stand for hits; n = inactive; x = no result given; ! = a repeat was not active. An excerpt weighted towards active compounds, which were near 2.5% of everything screened.
SMILES,PGE2 EP2 inh,HKDC1 inh,PfGluPho inh,TbHK1 inh,PHOSPHO1 block,EP2 mod
COc1ccc(Br)cc1CNC(=O)c1ccc2c(c1)N(C)CCS2,x,n,n,x,n,x
Nc1ncnc2c1ncn2C1CCCO1 (stereo not drawn),n,n,n,x,x,n
COc1ccc(C2CC(=O)N3CN(c4ccccc4F)CSC3=C2C#N)cc1OC (stereo not drawn),n,n,68,n,90,n
Cc1cccc(N=C2Sc3nc4c(C)c(C)ccc4cc3CN2CCN2CCOCC2)c1,n,n,n,n,81.3,n
O=C(NC1CCN(Cc2ccccc2)CC1)c1cc2ccccc2oc1=O,n,x,x,x,x,n
CCOc1ccc(NC(=O)CCN2C(=O)/C(=C/c3cccs3)SC2=S)cc1,n,x,x,x,x,n
Cc1c(NC(=O)Nc2c(Cl)cccc2Cl)c(=O)n(-c2ccccc2)n1C,47.9!,n,n,n,n,n
O=S(=O)(Nc1ccccc1N1CCCCC1)c1ccccc1,x,n,n,x,n,x
O=S(=O)(Nc1ccccc1N1CCOCC1)c1ccc(F)c(Cl)c1,x,n,n,x,n,x
CCC(=O)NC(=S)NNC(=O)c1ccc(O)cc1,n,n,n,n,81,n
O=[N+]([O-])c1ccc(SNc2ccccc2)c([N+](=O)[O-])c1,x,n,n,x,x,x
O=C1c2ccccc2C(=O)c2c(NC3CCCCC3)ccc(Nc3ccc(S(=O)(=O)O)cc3)c21,71.0,x,x,x,x,n
COc1cc(/C=C2/C(=O)NN(c3cccc(C)c3)C2=O)ccc1OC(=O)c1ccco1,41,n,n,n,n,n
COC(=O)c1[nH]c2ccc(F)cc2c1NS(=O)(=O)c1ccc(F)c(C)c1,n,n,n,n,n,n
COc1ccc(-c2c(C#N)c(N)nc3c2CCCC3C)cc1 (stereo not drawn),n,x,x,x,x,n
CC(=O)Nc1nonc1NC(C)=O,n,n,n,n,n,n
Clc1ccc(CSc2ncnc3c2ncn3[C@@H]2CCCCO2)cc1,44.5,x,x,x,x,n
COc1ccc(C(=O)NNC(=O)CSc2nc3cc(OC)c(OC)cc3cc2C)cc1,n,x,x,x,x,n
COc1ccc2[nH]cc(CCNC(=O)Nc3ccccc3)c2c1,x,n,n,x,x,x
Cc1ccc2nc3c(cc2c1)CN(Cc1ccc(Cl)cc1)C(=O)CO3,x,x,x,x,x,n
Cc1cc(C)c(NC(=O)C2CCN(c3nc(C)cc(C)n3)CC2)c(C)c1,n,x,x,x,x,n
CCSc1nnc(NC(=O)c2cccnc2)s1,n,n,n,n,n,n
O=C(CSc1nncs1)NC(=O)NCc1ccco1,n,n,n,n,n,n
c1coc(C2OCC3(CO2)COC(c2ccco2)OC3)c1 (stereo not drawn),54,n,n,n,n,n
O=C(CSc1nnc(-c2ccc(S(=O)(=O)N3CCCC3)cc2)n1CC1CCCO1)NC1CC1 (stereo not drawn),n,n,n,n,84.2,n
SMILES,PGE2 EP2 inh,HKDC1 inh,PfGluPho inh,TbHK1 inh,PHOSPHO1 block,EP2 mod
CCOC(=O)C1=C(N)OC2=C(C(=O)CC(C)(C)C2)C1c1ccc(C)cc1 (stereo not drawn),n,x,x,x,x,78.7
Cc1cc(OC(=O)c2cc(F)c(F)cc2Cl)nc(C)n1,n,n,n,n,n,n
COC(=O)C1=C(NC(=O)c2cccs2)CCS1,n,x,x,66,n,n
COc1ccc(N2C(=O)C(Cl)=C(Nc3ccccc3OC)C2=O)cc1,n,n,n,n,n,n
CCOc1cc(C2CC(=O)Nc3cc(C)c(C)cc32)ccc1O (stereo not drawn),n,n,n,n,n,64
CCCc1cc(=O)oc2cc(C)cc(OCC(=O)Nc3cccnc3)c12,x,n,n,x,62,x
COc1ccc(NC(=O)N2CCN(c3nc(-c4cccc(OC)c4)cs3)CC2)cc1,n,n,n,n,n,n
COc1cc(NS(=O)(=O)c2ccc(NC(=S)NC(=O)c3ccc(F)cc3)cc2)nc(OC)n1,59,n,n,x,n,n
O=C(Cn1nc(C(F)(F)F)c2c1CCCC2)Nc1cc(Cl)ccc1Cl,n,x,x,x,x,n
Cc1cccc(OCC(=O)Nc2nc3ccc(S(C)(=O)=O)cc3s2)c1,n,x,x,x,x,n
CCOC(=O)C1=C(CSc2nc(CC)c(C)cc2C#N)OC(N)=C(C#N)C1c1ccccc1 (stereo not drawn),n,n,n,n,89.0,n
O=C(CN1CCC(c2nc(-c3ccncc3)n[nH]2)CC1)Nc1ccc2c(c1)OCCO2,n,x,x,x,x,n
O=C(N/N=C/c1ccncc1)c1cc2ccccc2cc1O,x,n,n,x,61.0,x
CCOC(=O)C1=C(CSc2nc(-c3ccccc3)ccc2C#N)OC(N)=C(C#N)C1c1ccc(OC)cc1 (stereo not drawn),n,n,n,n,n,n
O=C(c1nc2ccccc2s1)C1CCN(C(=O)c2ccc3nsnc3c2)CC1,x,x,x,x,x,n
O=C(NC1CCCCC1)C(c1ccco1)N(Cc1cccs1)C(=O)Cn1nnc2ccccc21 (stereo not drawn),n,n,n,n,n,61
Cc1cc2ccccc2nc1SCC(=O)c1ccccc1,n,x,x,x,x,81
O=[N+]([O-])c1ccc(/C=N/N=C/c2ccc([N+](=O)[O-])o2)o1,n,n,60,n,n,n
CC(=O)N1CCN(c2c3c(nc4c(-c5cccs5)c(C)nn24)CCC3)CC1,x,x,x,x,x,n
CC(=O)Nc1ccc(S(=O)(=O)NC2=C(N3CCN(Cc4ccccc4)CC3)C(=O)c3ccccc3C2=O)cc1,x,n,n,n,64,n
Cc1cc(-n2c(C)cc(C(=O)CCl)c2C)no1,n,n,n,n,n,n
Cc1c(OC(=O)c2ccc([N+](=O)[O-])cc2)c2c(c[n+]1C)COC(C)(C)OC2,n,n,n,n,103,n
CCOc1ccc(S(=O)(=O)Nc2cc(Sc3ncn[nH]3)c3oc(=O)sc3c2)cc1,n,x,x,n,103,n
O=C1NC2(CCCCC2)C(=O)N1c1ccc(F)cc1F,x,x,x,x,x,n
c1ccc(-c2nc(N3CCOCC3)c3ccccc3n2)nc1,n,n,n,n,n,n
SMILES,PGE2 EP2 inh,HKDC1 inh,PfGluPho inh,TbHK1 inh,PHOSPHO1 block,EP2 mod
CCn1c(COc2ccccc2)nnc1SCC(=O)CC(=O)Nc1ccccc1OC,n,n,n,n,92.1,n
CCOC(=O)c1nn(-c2ccc(F)cc2)c2nc(-c3ccccc3)c(C#N)c(=O)n12,n,n,n,n,n,64.6
Cc1ccc(C)c2[nH]c(=O)c(CN(CC3CCCO3)C(=S)NCCc3ccccc3)cc12 (stereo not drawn),n,x,x,x,x,n
COc1ccc(C(=O)Nc2cc(C(F)(F)F)ccc2N2CCOCC2)cc1,n,x,x,x,x,n
Cn1c(CNc2ccc(F)cc2)nnc1SCC(=O)N1CCCCC1,n,x,x,x,x,n
COC(=O)c1ccc(NC(=O)c2cccc(C)c2)cc1,x,n,n,x,n,x
COc1ccc2c(CCNC(=O)Nc3ccccc3)c[nH]c2c1,n,n,n,n,63,n
